Results on one compound are retold here after ChEMBL document CHEMBL3098025, “Optimization of potency and pharmacokinetics of tricyclic indole derived inhibitors of HCV NS5B polymerase. Identification of ester prodrugs with improved oral pharmacokinetics” (Bioorg Med Chem, 2014).

Structures are written as SMILES. pIC50: −log10 of the molar value.

Data set [1] is described as follows: Inhibition of HCV1b NS5B polymerase. Set-up: species or system Hepatitis C virus subtype 1b.
A further data set has as its system Hepatitis C virus. Description: Antiviral activity against HCV1b assessed as inhibition of viral replication. The settings on record: genotype 1b. In kind it is functional, organism-based, Hepacivirus hominis. The essentials: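 In the cell-based HCV replicon assay, viral RNA levels were measured. EC50 is the concentration giving a 50% reduction in replicon RNA.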

Data set [2] deals with Liver microsome. Description: Metabolic stability in human liver microsomes assessed as oxidation. The format is ADME.
Data set [3] deals with Liver microsome. Description: Metabolic stability in human liver microsomes assessed as glutathione adduct formation. The format is ADME.

Consider `O=C(O)c1c(-c2ccc[nH]c2=O)c2c3occc3c(F)cc2n1Cc1cc(F)ccc1F`, for which, in data set [1], the pIC50 is 8.70. Moreover, the EC90 in the data set with Hepatitis C virus turned out to be 90 nM. The Stability entry in the data set on Liver microsome [2] and in the data set with Liver microsome [3] was “Stable” in each case.
